# Screening data deposited in PubChem BioAssay by several laboratories.
# Shown are actives, neighbours in structure and some others; about 3.6% of the full set was active somewhere.
# GRIN3A LBD mod – binders of NR3A ligand-binding domain, primary screen, biophysical, differential scanning fluorimetry, uHTS | Glutamate receptor ionotropic, NMDA 3A (GRIN3A) ligand-binding domain | NR3A LBD differential scanning fluorimetry, Tm shift; 0% = protein alone, 100% = glycine-bound protein | Tm shift relative to glycine control, % at 25 µM | 340,000 compounds, 2.5% hits;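 active = melting temperature shift of at least 10% of the positive control shift, at one fixed dose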
# FID counter – compounds displacing fluorescent DNA intercalator, primary screen, artefact control for HCV NS3 helicase inhibitor project, biochemical, FID fluorescence; 290,000 compounds, 0.17% hits; inhibition, % at 7.9 µM; DNA fluorescent intercalator displacement; in the data active = inhibition above about 37%;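 note: 0% = vehicle and 100% = reference compound; higher means more ethidium bromide displaced from hairpin DNA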
# EBNA-1 inh – EBNA-1 DNA-binding inhibitors, primary screen, biochemical, fluorescence polarization; inhibition, % at 14.8 µM; 300,000 compounds, 0.34% hits; in the data active = inhibition above about 28%
# FGF22 binding – binders of human FGF22 protein, primary screen, FGF22 synaptogenesis inhibitor project, biophysical, thermal shift, single point; recombinant FGF22 thermal shift, SYPRO orange fluorescence; percent of sucrose octasulfate shift, DMSO zero; activity (Tm shift, normalised), % at 9.99 µM; 340,000 compounds, 1.5% hits;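 active = mean Tm shift, scaled 0 neutral to 100 positive control, at about 1.3% or above, every replicate too, limit read from the data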
# Target sequence (Q9HCT0 whole entry, looked up): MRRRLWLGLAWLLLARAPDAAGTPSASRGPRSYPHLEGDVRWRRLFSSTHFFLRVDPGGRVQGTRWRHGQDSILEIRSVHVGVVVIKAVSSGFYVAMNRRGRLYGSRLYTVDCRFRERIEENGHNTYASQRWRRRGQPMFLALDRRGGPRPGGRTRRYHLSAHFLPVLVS
# HCV NS3 hel inh – inhibitors of HCV NS3 helicase, primary screen, biochemical, Cy5 molecular beacon fluorescence; Hepatitis C virus NS3 helicase; NS3 helicase DNA unwinding; 290,000 compounds, 0.56% hits; AID 1800, 2009; inhibition, % at 10.9 µM;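 active = inhibition above the mean of all tested compounds plus 3 SD, set per campaign, cut at about 35% in these data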;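 note: 0% = DMSO wells and 100% = thioflavine S control wells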
#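 Test system: hepatitis C virus NS3 helicase domain fragment enzyme. Also added: annealed dual-labelled DNA beacon duplex, ATP-started. Timing: 60 min unwinding reaction at 25 °C after ATP addition. Technique: Cy5 fluorescence. Measure: % inhibition of unwinding.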
# ZTA DNA inh – ZTA (EBV) inhibition in EBNA-1 counter-screen; ZTA-DNA binding, fluorescence polarization; inhibition, % at 11 µM; P03206; 320,000 compounds, 0.15% hits; in the data active = inhibition above about 33%
# Target sequence (P03206 whole entry, looked up): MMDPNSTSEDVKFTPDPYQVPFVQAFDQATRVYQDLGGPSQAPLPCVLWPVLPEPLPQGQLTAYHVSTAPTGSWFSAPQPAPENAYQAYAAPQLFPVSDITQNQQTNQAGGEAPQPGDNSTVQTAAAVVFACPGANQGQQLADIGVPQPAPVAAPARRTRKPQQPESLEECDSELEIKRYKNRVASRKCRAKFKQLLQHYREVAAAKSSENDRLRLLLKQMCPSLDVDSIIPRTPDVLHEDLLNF
# An asterisk follows results filed as active; . = not tested or not shown.
SMILES,GRIN3A LBD mod,FID counter,EBNA-1 inh,FGF22 binding,HCV NS3 hel inh,ZTA DNA inh
COc1cc(/C=C2\Oc3cc(O)ccc3C2=O)ccc1O,-3.1,.,2.0,-0.1,.,4.2
C[C@H]1CN([C@@H](C)CO)C(=O)c2cc(-c3ccc(F)cc3)cnc2O[C@H]1CN(C)CC1CCCCC1,.,.,.,-0.2,.,.
COc1ccc2cc1Oc1ccc(cc1)CC1c3c(cc(OC)c4c3Oc3cc5c(cc3O4)CCNC5C2)CCN1C (stereo not given),-8.3,80.9*,7.1,.,-79.9,15.8
O=S1(=O)c2c(Oc3cccc4ccccc34)cccc2OC(COCc2ccccc2)CN1C1CCCC1 (stereo not given),18.1*,.,.,0.4,.,.
CCOC(=O)C1=NN(C(C)=O)C2(CC(=O)N(c3cc(C)cc(C)c3)C2=O)C1 (stereo not given),13.4*,-5.3,2.9,.,1.2,3.6
COc1cc(OC)c2c(-c3cccc(-c4ccc(O)cc4)c3)cc(=O)oc2c1,-7.9,.,.,0.3,.,.
CCOC(=O)c1ccc2nc(C)c(C)nc2c1,0.5,-2.4,-14.5,-0.1,-3.5,-3.1
COc1ccc2[nH]c(=O)c(CNc3ccccc3)cc2c1,-2.3,3.9,-17.9,.,15.7,9.0
O=C(COC(=O)c1ccc2[nH]c3c(c2c1)CCCC3)Nc1ccc(Cl)cc1Cl,27.0*,-3.6,9.8,0.2,2.3,-10.0
Cc1cccc(NS(=O)(=O)c2ccc3[nH]c(=O)[nH]c3c2)c1C,-0.4,-1.3,.,0.0,21.0,.
COC(=O)c1ccc(-c2noc(CN(C)CCC3CCCCO3)n2)cc1 (stereo not given),-0.6,-22.5,14.2,43.0*,-4.0,4.3
N#CCCCSc1nnc(Cc2ccc3c(c2)OCO3)o1,11.7*,-6.1,0.1,.,-7.0,9.2
COc1ccccc1Cc1nc(-c2ccncc2)no1,-13.2,-7.3,1.9,43.1*,10.3,-2.1
COc1cc(SC)ccc1C(=O)Nc1ccc2c(c1)OCCO2,14.2*,-11.3,0.3,0.3,-1.8,-0.1
O=C(Cc1nnc(NC(=O)c2ccccc2)s1)N/N=C/c1cccc(O)c1,41.4*,-23.1,17.3,0.0,3.4,1.7
Cc1noc(C)c1S(=O)(=O)Nc1ccc2c(c1)C(=O)N([C@@H](C)CO)C[C@H](C)[C@@H](CN(C)Cc1ccncc1)OCCCC[C@H](C)O2,.,.,.,-0.7,.,.
Cc1nn(C)c(C)c1CCC(=O)NC1CC(C)(C)Cc2c1cnn2-c1ccccc1 (stereo not given),-2.4,-49.0,3.8,-0.1,-2.8,3.5
CC(NCC(O)c1ccc([N+](=O)[O-])cc1)C12CC3CC(CC(C3)C1)C2 (stereo not given),6.2,37.7*,-4.5,0.1,-24.9,3.9
Oc1ccc(Cl)cc1CNCc1ccc(Cl)cc1,-1.2,.,1.5,0.2,.,12.2
O=C(Nc1cccc(C(=O)Nc2cccc(Br)c2)c1)c1ccccc1,35.2*,-5.7,10.2,-0.2,-4.0,10.9
C[C@H]1CN([C@@H](C)CO)S(=O)(=O)c2ccc(-c3ccccc3)cc2O[C@H]1CN(C)Cc1ccccn1,.,.,.,-0.1,.,.
CCOC(=O)C1(CCOc2ccccc2)CCN(Cc2ccc(-n3cccn3)cc2)CC1,0.7,21.1,-7.2,44.0*,-56.2,-22.9
CC(C)=C1C(=O)NN(c2ccc(F)c(Cl)c2)C1=O,-0.5,-7.2,-8.7,0.3,-16.0,-0.4
CCCCC(=O)NC(=S)Nc1ccc(NC(=O)C(C)C)c(OC)c1,-5.2,-11.2,3.4,0.0,-5.8,-0.5
Cn1cccc1-c1nc2ccc(NC(=O)c3cccs3)cc2[nH]1,16.1*,-3.9,-1.1,.,3.5,15.8
SMILES,GRIN3A LBD mod,FID counter,EBNA-1 inh,FGF22 binding,HCV NS3 hel inh,ZTA DNA inh
O=C(/C(=N/N=C/c1ccc(O)c(O)c1)c1ccccc1)c1ccccc1,21.2*,-8.3,-17.5,0.3,1.5,-6.5
CC(C)(C)c1ccc(NC(=O)CSc2nnc(-c3n[nH]c4ccccc34)o2)cc1,175.0*,-7.4,-10.2,-0.3,-4.7,4.3
CC(C)N(CCNCC(O)COc1ccc(C(C)(C)c2ccccc2)cc1)C(C)C (stereo not given),0.2,41.9*,-7.8,-0.1,-59.5,-24.1
CC(=O)NC(=S)Nc1ccccc1N1CCCCC1,13.0*,-5.7,3.3,.,3.1,-3.3
COCC(=O)Nc1ccc2c(c1)OC[C@@H](C)N(C(=O)CC1CC1)C[C@H](C)[C@H](OC)CN(C)C2=O,.,.,.,0.3,.,.
COc1cccc(NC(=O)C[C@H]2CC[C@@H]3[C@H](COc4ccc(NC(=O)C5CCOCC5)cc4C(=O)N3C)O2)c1,.,.,.,0.1,.,.
COc1cccc(/C=N/NC(=O)c2ccc(-c3ccccc3)cc2)c1O,26.1*,-11.1,4.7,.,-0.3,8.0
CCCCC#Cc1ccccc1COC[B-](F)(F)F,.,.,.,1.4*,.,.
COc1ccc(-c2oc3ccccc3c2C(=O)OCc2ccccc2OC)cc1,17.0*,-9.7,6.8,-0.2,-15.6,-4.2
O=C(Nc1ccc(S(=O)(=O)NCc2ccccc2)cc1)Nc1ccc2c(c1)OCO2,35.8*,2.0,0.2,0.1,-8.5,18.5
O=C(O)c1ccccc1C(=O)Nc1nc(-c2ccc3ccccc3c2)cs1,-9.1,-36.7,1.5,-0.1,-3.2,9.9
O=C(c1ccccc1)N1C[C@@H]2[C@H](c3ccccc31)[C@H](CO)N2C(=O)Nc1ccccc1Cl,.,.,.,0.1,.,.
COc1ccc(CC(=O)Nc2ccc(S(=O)(=O)N3CCOCC3)cc2)cc1,0.5,.,.,0.1,.,13.7
COc1ccc(C(=O)Nc2ccc(S(=O)(=O)N3CCOCC3)cc2)cc1,27.4*,.,1.8,-0.2,.,2.8
O=C(Nc1cccc(Cl)c1)c1cc(S(=O)(=O)NCCc2ccc(Cl)cc2)ccc1F,31.8*,1.3,-11.7,0.1,-15.4,11.1
COc1cc(OC)c(C(=O)OCC(=O)Nc2cc(C)on2)cc1OC,-0.2,-7.3,-13.8,43.4*,-23.8,9.2
Cc1ccc(N=C2NC(=O)/C(=C/c3cn(C)c4ccccc34)S2)cc1C,32.2*,-10.6,9.8,-0.2,19.8,15.4
CO[C@H]1CN(C)C(=O)c2cc(NC(=O)NC(C)C)ccc2OC[C@H](C)N(CC2CC2)C[C@H]1C,.,.,.,0.1,.,.
Cc1ccccc1S(=O)(=O)NCC[C@H]1CC[C@H](NC(=O)C2CCCCC2)[C@@H](CO)O1,.,.,.,0.0,.,.
COc1ccc2ccccc2c1C(O)c1nccn1C (stereo not given),2.4,45.5*,1.8,.,12.3,-4.1
Cc1ccc(S(=O)(=O)N(C)C[C@@H]2Oc3c(NC(=O)c4nc5ccccc5s4)cccc3C(=O)N([C@@H](C)CO)C[C@@H]2C)cc1,.,.,.,0.2,.,.
COc1ccc(NC(=O)Nc2ccc3c(c2)[C@@H]2C[C@@H](CC(=O)NC4CCCCC4)O[C@H](CO)[C@@H]2O3)cc1,.,.,.,0.0,.,.
O=C(Nc1ccc2[nH]c(=S)sc2c1)Nc1ccccc1F,28.7*,5.7,-14.4,0.7,5.8,-7.3
CCCN1C[C@H](C)[C@@H](OC)CN(C)C(=O)c2cc(NC(=O)c3cnccn3)ccc2OC[C@H]1C,.,.,.,0.3,.,.
